Data taken from ChEMBL document CHEMBL3576784, “Azolylthioacetamide: A Highly Promising Scaffold for the Development of Metallo-β-lactamase Inhibitors” (ACS Med Chem Lett, 2015).

Substrate: C[C@@H](O)[C@H]1C(=O)N2C(C(=O)O)=C(SCCNC=N)C[C@H]12
Experiment: Activity of Aeromonas veronii metallo-beta-lactamase ImiS
In short: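 Purified enzyme; initial rates of imipenem hydrolysis followed by UV spectrophotometry (262 or 300 nm) in 50 mM Tris pH 7.0, 25 °C. Substrate 24–140 μM, inhibitor 0–10 μM. Rates in triplicate and averaged. Inhibition mode from Lineweaver–Burk plots. Ki from fits of initial velocity vs substrate concentration at each inhibitor level.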

B1: Beta-lactamase (Aeromonas veronii), O31272 (protein)
chain: MMKGWIKCGLAGAVVLMASFWGGSVRAAGMSLTQQVSGPVYVVEDNYYVQENSMVYFGAKGVTVVGATWTPDTARELHKLIKRVSRKPVLEVINTNYHTDRAGGNAYWKSIGAKVISTRQTRDLMKSDWAEIVAFTRKGLPEYPDLPLVLPNVVHEGDFTLQEGKLRAFYLGPAHSPDGIFVYFPDQQVLYGNCILKEKLGNLSFADVKAYPQTLERLKAMKLPIKTVVGGHDSPLHGPELIDHYEALIKAASQS
B1 gave a Km of 99 µM and a kcat of 255 s⁻¹.
